Test results reported in ChEMBL document CHEMBL1828544, “Structural modification of honokiol, a biphenyl occurring in Magnolia officinalis: the evaluation of honokiol analogues as inhibitors of angiogenesis and for their cytotoxicity and structure-activity relationship” (J Med Chem, 2011).
The source made the active and inactive calls. The calls are words filed in the database; no cut-off is given here.

Columns and labels:
[1] = system: A549; assay: Antiproliferative activity against human A549 cells after 24 hrs by MTT assay; assay type: functional, cell-based; conditions: A549, 24 h
Method in brief: (§1)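 Cells (5 × 10^3/well) kept at 37 °C, 5% CO2 and treated with varied compound concentrations for 24 h. MTT given for a further 3 h, precipitate dissolved in DMSO, absorbance taken at 570 nm. IC50 calculated from percentage growth relative to untreated control.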

[2] = system: HUVEC; assay: Antiproliferative activity against human HUVEC cells after 24 hrs by MTT assay; assay type: functional, cell-based
Method in brief: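 Primary HUVECs grown on gelatin in M-199 with 20% FBS, 10 ng/mL bFGF, 2 ng/mL VEGF, 5% CO2, 37 °C. Cells (5 × 10^3/well) exposed to a range of compound concentrations for 24 h. MTT added for 3 h, formazan dissolved in DMSO, absorbance read at 570 nm. IC50 from percentage growth versus untreated control.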

[3] = Antiproliferative activity against mouse LL/2 cells after 24 hrs by MTT assay; assay type: functional, cell-based; conditions: Lewis lung carcinoma; method in brief: as §1
[4] = system: HepG2; assay: Antiproliferative activity against human HepG2 cells after 24 hrs by MTT assay; assay type: functional, cell-based; conditions: HepG2, 24 h; method in brief: as §1
[5] = organism: Danio rerio; assay: Antiangiogenic activity in fli-1:enhanced GFP expressing transgenic zebrafish embryo assessed as inhibition of neovacularisation at 20 uM after 24 hrs relative to control; assay type: functional
Method in brief: (§2)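 fli-1:EGFP transgenic zebrafish embryos sorted at about 6 hpf (6 per well), exposed in embryo water to compound at 5–40 μM for 24 h. Then anesthetized with 0.05% 2-phenoxyethanol, photographed and quantified.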

[6] = organism: Danio rerio; assay: Antiangiogenic activity in fli-1:enhanced GFP expressing transgenic zebrafish embryo assessed as inhibition of neovacularisation at 10 uM after 24 hrs relative to control; assay type: functional; method in brief: as §2
[7] = organism: Danio rerio; assay: Antiangiogenic activity in fli-1:enhanced GFP expressing transgenic zebrafish embryo assessed as inhibition of neovacularisation at 5 uM after 24 hrs relative to control; assay type: functional; method in brief: as §2
[8] = organism: Danio rerio; assay: Antiangiogenic activity in fli-1:enhanced GFP expressing transgenic zebrafish embryo assessed as inhibition of neovacularisation at 40 uM after 24 hrs relative to control; assay type: functional; method in brief: as §2

SMILES	IC50 [1]	IC50 [2]	IC50 [3]	IC50 [4]	inhibition (INH) [5]	inhibition (INH) [6]	inhibition [7]	inhibition (INH) [8]	inhibition (INH) [7]
C=CCc1cc(-c2ccc(C(F)(F)F)cc2)ccc1OC	> 100 µM	> 100 µM	78.8 µM	89 µM	–	–	–	–	–
C=CCc1ccc(O)c(-c2ccc(O)cc2)c1	76.2 µM	64.3 µM	> 100 µM	89 µM	<25%	<25%	inactive	–	–
C=CCc1ccc(OC)c(-c2ccc(OC)cc2)c1	95.4 µM	> 100 µM	71.1 µM	> 100 µM	–	–	–	–	–
C=CCc1ccc(OCC(=O)OCC)c(-c2ccc(OCC(=O)OCC)c(CC=C)c2)c1	> 91.3 µM	> 100 µM	> 91.3 µM	68.9 µM	–	–	–	–	–
C=CCc1ccc(OC)c(-c2ccc(O)c(CC=C)c2)c1	–	61.8 µM	108 µM	57.5 µM	–	–	–	–	–
C=CCc1ccc(OCCC)c(-c2ccc(O)c(CC=C)c2)c1	53.8 µM	73.3 µM	45.8 µM	49.9 µM	<25%	<25%	inactive	<25%	–
C=CCc1cc(-c2ccc(OC)cc2)cc(CC=C)c1O	75.6 µM	> 100 µM	60.3 µM	69.2 µM	<25%	<25%	inactive	<25%	–
C=CCc1cc(C=O)c(OC)c(-c2ccc(OC)c(CC=C)c2)c1	42.6 µM	39.1 µM	40.8 µM	53.9 µM	<25%	<25%	–	<25%	<25%
C=CCc1cc(CO)c(O)c(-c2cc(CO)c(O)c(CC=C)c2)c1	> 123 µM	> 100 µM	> 123 µM	> 123 µM	–	–	–	–	–
C=CCc1cc(-c2cc(F)cc(F)c2)ccc1O	> 100 µM	80 µM	78.2 µM	> 100 µM	<25%	<25%	–	<25%	<25%
C=CCc1ccc(O)c(-c2ccc(OC(C)C)c(CC=C)c2)c1	42.7 µM	70.5 µM	49.1 µM	48.4 µM	<25%	<25%	inactive	–	–
C=CCc1cc(-c2ccc(C(F)(F)F)cc2)ccc1O	76 µM	74 µM	74.8 µM	60.3 µM	<25%	<25%	inactive	<25%	–
C=CCc1cc(-c2cccc(SC)c2)ccc1O	66 µM	> 100 µM	> 100 µM	> 100 µM	–	–	–	–	–
C=CCc1ccc(OC(C)C)c(-c2ccc(OC(C)C)c(CC=C)c2)c1	> 114 µM	> 100 µM	> 114 µM	> 114 µM	–	–	–	–	–
C=CCc1cc(-c2cccc([N+](=O)[O-])c2)ccc1O	> 100 µM	> 100 µM	> 100 µM	> 100 µM	–	–	–	–	–
C=CCc1cc(CO)c(O)c(-c2ccc(O)c(CC=C)c2)c1	> 135 µM	> 100 µM	> 135 µM	> 135 µM	–	–	–	–	–
C=CCc1cc(C=O)c(OCC(=O)OCC)c(-c2ccc(OCC(=O)OCC)c(CC=C)c2)c1	> 85.8 µM	86.9 µM	26.1 µM	> 85.2 µM	–	–	–	–	–
C=CCc1cc(-c2cccc(NC(C)=O)c2)ccc1OC	> 100 µM	> 100 µM	65.1 µM	60.1 µM	–	–	–	–	–
C=CCc1ccc(OCC)c(-c2ccc(OCC)c(CC=C)c2)c1	> 124 µM	> 100 µM	> 124 µM	> 124 µM	–	–	–	–	–

SMILES	IC50 [1]	IC50 [2]	IC50 [3]	IC50 [4]	inhibition (INH) [5]	inhibition (INH) [6]	inhibition [7]	inhibition (INH) [8]	inhibition (INH) [7]
C=CCOc1ccc(-c2ccc(OC)cc2)cc1CC=C	> 100 µM	> 100 µM	> 100 µM	> 100 µM	–	–	–	–	–
C=CCc1ccc(OCCC)c(-c2ccc(OCCC)c(CC=C)c2)c1	> 114 µM	> 100 µM	> 114 µM	> 114 µM	–	–	–	–	–
C=CCc1cc(-c2ccc(OC)cc2)ccc1OC	> 100 µM	> 100 µM	> 100 µM	> 100 µM	–	–	–	–	–
C=CCc1cc(-c2ccc(OC)cc2OC)ccc1O	> 100 µM	> 100 µM	> 100 µM	> 100 µM	–	–	–	–	–
C=CCc1cc(-c2cccc([N+](=O)[O-])c2)ccc1OC	> 100 µM	> 100 µM	> 100 µM	> 100 µM	–	–	–	–	–
C=CCc1cc(-c2cccc(OC)c2)ccc1O	> 100 µM	> 100 µM	> 100 µM	> 100 µM	–	–	–	–	–
C=CCc1ccc(O)c(-c2ccc(OCCC)c(CC=C)c2)c1	82.4 µM	89.3 µM	64.8 µM	> 130 µM	–	–	–	–	–
C=CCc1cc(-c2ccc(OC)cc2)ccc1O	> 100 µM	> 100 µM	> 100 µM	> 100 µM	–	–	–	–	–
C=CCc1cc(-c2ccccc2)ccc1O	> 100 µM	> 100 µM	> 100 µM	> 100 µM	–	–	–	–	–
C=CCc1ccc(OC)c(-c2cccc([N+](=O)[O-])c2)c1	> 100 µM	> 100 µM	89.4 µM	> 100 µM	–	–	–	–	–
C=CCOc1ccc(-c2cccc([N+](=O)[O-])c2)cc1CC=C	> 100 µM	> 100 µM	> 100 µM	> 100 µM	–	–	–	–	–
C=CCc1cc(-c2ccc(F)cc2)ccc1O	> 100 µM	> 100 µM	> 100 µM	> 100 µM	–	–	–	–	–
C=CCc1cc(-c2ccc(OC)c(OC)c2)ccc1O	> 100 µM	> 100 µM	> 100 µM	> 100 µM	–	–	–	–	–
C=CC(C)(C)c1cc(-c2ccc(OC)cc2)ccc1O	> 100 µM	> 100 µM	> 100 µM	91 µM	–	–	–	–	–
C=CCc1ccc(OC)c(-c2ccc(OC)c(CC=C)c2)c1	–	> 100 µM	> 136 µM	> 136 µM	–	–	–	–	–
C=CCc1cc(-c2cccc(C(F)(F)F)c2)ccc1O	73 µM	76 µM	65.9 µM	58.3 µM	–	–	–	–	–
C=CCc1ccc(O)c(-c2cccc([N+](=O)[O-])c2)c1	> 100 µM	79.1 µM	61.4 µM	62.3 µM	<25%	<25%	inactive	–	–
C=CCc1ccc(O)c(-c2ccc(OCC)c(CC=C)c2)c1	51 µM	67.1 µM	61.6 µM	73.8 µM	–	–	–	–	–
C=CCc1ccc(OCC)c(-c2ccc(O)c(CC=C)c2)c1	81.6 µM	68.2 µM	67.6 µM	71.5 µM	–	–	–	–	–
